Inhibition data for 18 compounds are collected here from ChEMBL document CHEMBL1135621, “Development of novel EDG3 antagonists using a 3D database search and their structure-activity relationships” (J Med Chem, 2002).

For the experiment, the target named is Sphingosine 1-phosphate receptor 3 (Homo sapiens) (UniProt Q99500). The experiment in a line: Inhibitory effect towards Sphingosine 1-phosphate receptor Edg-3 (EDG3). The note with it: concentration not given here. Set-up: concentration or dose not given beside the values. Summed up: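 Hela cells transfected with human EDG3 cDNA, seeded in DMEM/10% FBS for 24 h at 37 °C, then in MEM for 24 h. Cells are loaded with 5 µM Calcium Green-1 AM in D-PBS(+) for 60 min, given 10 µM test compound for 5 min, then challenged with 1 µM S1P. Fluorescence (ex 485/em 535 nm) is read every 3 s for 30 s. Inhibition (%) is the RFU difference versus the 0.1% DMSO control, averaged over triplicate wells, run on three separate days.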
Sphingosine 1-phosphate receptor 3 (Homo sapiens), sequence (Q99500 whole entry): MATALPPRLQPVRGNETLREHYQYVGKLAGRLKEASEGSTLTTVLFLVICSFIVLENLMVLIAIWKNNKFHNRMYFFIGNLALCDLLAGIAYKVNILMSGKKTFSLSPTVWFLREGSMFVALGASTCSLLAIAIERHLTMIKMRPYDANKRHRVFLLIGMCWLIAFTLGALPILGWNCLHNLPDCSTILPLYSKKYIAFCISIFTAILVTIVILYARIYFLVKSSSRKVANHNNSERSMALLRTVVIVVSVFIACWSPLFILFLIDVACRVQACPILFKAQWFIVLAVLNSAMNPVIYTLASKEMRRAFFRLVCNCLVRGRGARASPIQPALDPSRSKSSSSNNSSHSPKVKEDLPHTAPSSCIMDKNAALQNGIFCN
As for `CCCCCCCCCC1NC(C(=O)O)CCS1` (stereo not drawn), the inhibition (usually the percentage by which the read-out fell short of the control) came to 6.9%. Then `CCCCCCCCCCCC1NC(C(=O)O)CCS1` (stereo not drawn), with 9.4%. Consider `CCCCCc1ccc(C2N[C@H](C(=O)O)CS2)cc1` (stereo partly drawn), for which the inhibition worked out at 13%. Then `CCCCCCCCCc1ccc(C2N[C@H](C(=O)O)CS2)cc1` (stereo partly drawn), with 21.9%; and `CCCCCCCc1cccc(C2N[C@H](C(=O)O)CS2)c1` (stereo partly drawn), with 43.4%.

In turn, `CCCCCCCCCCC[C@H]1N[C@H](C(=O)O)CS1` came in with an inhibition of 37.6%. Compound `CCCCCCCCCC1NC(C(=O)O)CS1` (stereo not drawn) came in with an inhibition of 14.8%. Then `CCCCCCCCCCCCCC1NC(C(=O)O)CS1` (stereo not drawn), with 6.6%; and `CCCCCCCCCCC1NC(C(=O)O)CCS1` (stereo not drawn), with 9.3%; and `CCCCCCCCCC[C@H]1N[C@H](C(=O)O)CS1`, with 34.5%. Then `CCCCCCCc1ccc(C2N[C@H](C(=O)O)CS2)cc1` (stereo partly drawn), with 42.9%; and `CCCCCCCCCCCCCC1NC(C(=O)O)CCS1` (stereo not drawn), with 5.9%. Then `CCCCCCC1NC(C(=O)O)CS1` (stereo not drawn), with 0%; and `CCCCCCCCCCC1NC(C(=O)O)CS1` (stereo not drawn), with 26.4%. In turn, `CCCCCCCCCc1cccc(C2N[C@H](C(=O)O)CS2)c1` (stereo partly drawn) came in with an inhibition of 37.2%. Then `CCCCCCCCCCCCC1NC(C(=O)O)CCS1` (stereo not drawn), with 0.3%; and `CCCCCCCCCCCCC1NC(C(=O)O)CS1` (stereo not drawn), with 15.9%. For `CCCCCc1cccc(C2N[C@H](C(=O)O)CS2)c1` (stereo partly drawn), the inhibition worked out at 9.9%.
